Screening results: PubChem BioAssay, several laboratories
Rows were chosen to be rich in hits. Some 1.9% of all compounds tested hit in one or more screens of this group.
CR mimetic SO = caloric restriction mimetics inhibiting age-related superoxide in yeast; hit rate 0.18% among 330,000; S. cerevisiae aged cells, superoxide DHE fluorescence; stronger effect = lower value; AID 2690; superoxide response (% of plate mean), % at 10 µM;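 active = superoxide response under a set limit, about three screen SD below normal, cut at about 65% in these data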;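 also: yeast aged for seven days with compound at 30 °C before DHE staining; 100% = average MFI of all compound-treated wells on the plate with controls excluded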
PG9 Ab binder = small molecules binding HIV-1 gp120 antibody PG9; TR-FRET gp120-PG9 antibody binding; hit rate 0.43% among 360,000; AID 624416; inhibition, % at 6.7 µM; in the data active = inhibition above about 8.5%
UCH37 DUB inh = blocks the human deubiquitinase UCH37. Q9Y5K5. purified proteasome/UCH37, Ub-AMC cleavage fluorescence. inhibition, % (test concentration not listed). hit rate 0.33% among 330,000;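 active = mean inhibition over replicate wells above about 20%, limit read from the data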;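 also: 0% = compound-free wells with enzyme and 100% = wells lacking proteasome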
Target sequence (Q9Y5K5 whole entry, looked up): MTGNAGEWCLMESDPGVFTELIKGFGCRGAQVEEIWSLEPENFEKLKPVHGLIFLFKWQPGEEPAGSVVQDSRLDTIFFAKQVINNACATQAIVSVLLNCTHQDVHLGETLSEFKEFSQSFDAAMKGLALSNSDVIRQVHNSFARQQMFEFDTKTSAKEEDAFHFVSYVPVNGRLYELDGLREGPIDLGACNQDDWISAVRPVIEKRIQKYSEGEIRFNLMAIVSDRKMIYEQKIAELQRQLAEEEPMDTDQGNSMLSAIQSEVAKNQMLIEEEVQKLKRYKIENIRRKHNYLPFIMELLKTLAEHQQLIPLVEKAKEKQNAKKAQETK
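Schedule: 30 min plus 25 min, room temperature / Material: human UCH37 within purified proteasomes / Technique: AMC fluorescence intensity at 355/460 nm / Buffer or medium: pH 7.4 Tris-HCl (50 mM) with ovalbumin, ATP-MgCl2, DTT / Controls: wells without proteasome as full block, compound-free enzyme plus substrate as uninhibited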
NR1D1 modulator = modulates human Rev-erb alpha binding to DNA; P20393; Rev-erbα–FITC-DNA binding, fluorescence polarization, 90 min; activity, % at 10 µM; hit rate 0.79% among 370,000; AID 1259318;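 active = activity above about 14%, limit read from the data; passing the limit was not always enough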;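 also: 0% = DMSO wells with 35 nM protein and 100% = DMSO wells with 750 nM protein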
beta cell repl = MIN6 beta-cell proliferation induction; MIN6 cells proliferation, ATPlite luminescence, 48 h; cells starved in 0.2% serum; 100% = growth in 10% serum; proliferation, % at 10 µM; hit rate 0.29% among 330,000; AID 2380;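 active = compounds whose signal lies at least 3.5 SD above the mean of all wells on their plate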;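 also: 0% = DMSO-treated cells in low-serum medium and 100% = 10% serum control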
Rce1 inhib = blocks yeast Ras-converting enzyme. Q03530. yeast membranes, quenched prenylated peptide cleavage fluorescence. calls only. hit rate 0.27% among 290,000;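 active = fall in fluorescence gain of 50% or more versus controls, with final raw signal at or below 3038400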;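 also: plate controls were neutral control wells for no effect and wells lacking membranes for full effect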
Target sequence (Q03530 whole entry, looked up): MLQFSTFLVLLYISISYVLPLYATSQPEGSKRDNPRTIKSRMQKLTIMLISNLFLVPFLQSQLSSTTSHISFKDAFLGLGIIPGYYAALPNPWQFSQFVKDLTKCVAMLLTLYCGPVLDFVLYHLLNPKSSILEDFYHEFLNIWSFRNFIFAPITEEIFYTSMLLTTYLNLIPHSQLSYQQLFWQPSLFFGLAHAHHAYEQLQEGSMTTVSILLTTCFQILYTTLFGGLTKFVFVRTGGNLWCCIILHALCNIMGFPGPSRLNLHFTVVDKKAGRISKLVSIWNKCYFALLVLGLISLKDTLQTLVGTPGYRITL
CR mimetic CP = confirmation of caloric restriction mimetics inhibiting yeast age-related superoxide. shares compounds with CR mimetic SO. S. cerevisiae aging, superoxide DHE fluorescence; stronger effect = lower value. superoxide response (% of plate), % at 10 µM. hit rate 1% among 850. AID 434994;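 active = superoxide signal below 65% of the plate average of sample wells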;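 also: cells aged with compound for 7 days at 30 degrees C before staining; 100% equals mean DHE fluorescence of all compound wells on the plate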
DHE fluor count = compound alters DHE oxidation or fluorescence in yeast; shares compounds with CR mimetic SO; S. cerevisiae BY4741, flow cytometry; stronger effect = lower value; fluorescence response, % at 10 µM; 850 tested, under 10 active; AID 435000;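 active = fluorescence response below 15%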;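 also: percent of the mean fluorescence averaged over all compound wells on the plate; lower means stronger quenching of DHE signal or ROS scavenging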
An asterisk follows results filed as active; i = inactive; x = no result shown.

SMILES	CR mimetic SO	PG9 Ab binder	UCH37 DUB inh	NR1D1 modulator	beta cell repl	Rce1 inhib	CR mimetic CP	DHE fluor count
O=C(CN1CCN(c2ccccn2)CC1)Nc1ccc(F)cc1	98	0	0	-1	1	i	96	91
CC1CC(C)CN(C(=O)c2ccc(S(=O)(=O)N3CCCCC3)cc2)C1 (centres undefined)	101	0	4	-1	-3	x	x	x
Fc1ccc(C=Nn2c(-c3cccs3)n[nH]c2=S)cc1	x	x	2	x	x	x	x	x
Cc1csc(NN=Cc2ccccn2)n1	x	x	7	x	x	x	x	x
Cc1c(N=C2SCC(=O)N2N=Cc2ccccc2Cl)c(=O)n(-c2ccccc2)n1C	x	x	4	x	x	x	x	x
COc1cc2c(cc1OC)CN(C(=O)/C=C/c1cc(OC)c(OC)c(OC)c1)CC2	63*	0	-6	1	4	i	97	98
COc1ccc(CC(=O)NN=Cc2cc([N+](=O)[O-])cc(Br)c2O)cc1	x	x	9	x	x	x	x	x
Cc1c(C#N)c(O)n(C)c(=O)c1N=Nc1ccc(S(N)(=O)=O)cc1	x	-4	4	9	x	i	x	x
CNc1nc(NN)nc(Nc2ccccc2)n1	106	-2	-2	7	-2	i	x	x
COc1ccc(N2C(=O)c3cc4ccccc4cc3C2=O)cc1	99	-1	2	11	-1	i	x	x
O=C(Cc1ccccc1)NCC(=O)NN=Cc1ccc(Cl)cc1	x	x	1	x	x	x	x	x
CC(C(=O)Nc1ccccc1)N1CCN(c2ccccn2)CC1 (centres undefined)	103	0	6	-5	-5	i	97	98
O=C(CCn1cnc2ccccc21)N/N=C/c1ccc(O)cc1	65*	1	x	-2	-1	x	105	89
Cc1ccc(S(=O)(=O)NN=Cc2cccc3c2OCCO3)cc1	x	x	0	x	x	x	x	x
CC1CC(C)CN(S(=O)(=O)c2ccc(C(=O)Nc3nnc(C4CC4)o3)cc2)C1 (centres undefined)	83	0	2	1	-3	i	92	96
O=C(O)c1cccc(-c2ccc(C=NNc3ccc([N+](=O)[O-])cc3)o2)c1	x	x	14	x	x	x	x	x
CC(=NNC(=O)c1ccc(NS(=O)(=O)c2cccs2)cc1)c1ccc(Cl)cc1	x	x	6	x	x	x	x	x
CNC(=S)Nc1sc2c(c1C(=O)OC)CCC2	107	-2	2	2	-3	i	x	x
COc1ccc(-n2c(C)cc(C=NNc3nc(N4CCOCC4)nc(N4CCOCC4)n3)c2C)cc1	x	x	0	x	x	x	x	x
Cc1cc(C(=O)NN=Cc2cc(Cl)cc([N+](=O)[O-])c2O)c2ccccc2n1	x	x	11	x	x	x	x	x
COc1ccc(C)cc1S(=O)(=O)Nc1cc(Cl)ccc1Cl	91	-1	2	0	-3	i	92	97
NN=C(Cc1cscn1)c1ccc(O)cc1O	x	x	5	x	x	x	x	x
COc1ccc(OC)c(-n2nnnc2SCC(=O)NCCc2ccccc2)c1	53*	0	4	-5	1	i	114	114
C=CCn1c(SCC(=O)NC2CCCCC2)nnc1-c1ccc(OC)cc1	57*	1	3	3	-1	i	114	112
O=C(O)c1cc(=O)[nH]c2ccc(S(=O)(=O)Nc3ccc(F)cc3)cc12	57*	3	5	2	4	i	104	116
SMILES	CR mimetic SO	PG9 Ab binder	UCH37 DUB inh	NR1D1 modulator	beta cell repl	Rce1 inhib	CR mimetic CP	DHE fluor count
CCn1c2ccc(CC(=O)O)cc2c2cc(CC(=O)O)ccc21	105	-1	-8	-1	-1	i	101	103
CN(C)CCNc1ncnc2c1cnn2-c1ccc(Cl)cc1	108	-2	4	5	-5	i	101	99
COc1ccc(C=O)cc1COc1ccc(F)cc1F	105	-1	3	4	-2	i	x	x
Cc1ccccc1OCc1nc2ccccc2c(=O)n1N=Cc1cccc([N+](=O)[O-])c1	x	x	1	x	x	x	x	x
COc1ccc(-c2c(-c3cc(OC)cc(OC)c3)n(C)c3ccc(-c4ccc5c(c4)OCCO5)cc23)cc1	97	1	-55	4	-4	x	x	x
OCCCNc1ncnc2c1cnn2-c1ccc(Cl)cc1	92	-1	-4	-2	-5	i	92	90
O=c1cc(O)c2c(=O)n(C3CCCCC3)c3ccccc3c2o1	98	1	-16	0	-5	i	90	91
COc1cc2c(C(=O)N3CCN(c4cccc(Cl)c4)CC3)cn(C)c(=O)c2cc1OC	103	-2	4	2	-3	i	x	x
CC(=NNc1ccccc1C(=O)O)c1ccncc1	x	x	19	x	x	x	x	x
Cc1[nH]nc2c1C(=NO)CC(C)(C)C2	x	x	2	x	x	x	x	x
CCOc1cc(C(=O)OCC(=O)Nc2cc(C)on2)ccc1OCC(C)C	91	0	4	-2	-1	i	x	x
C=C(C)CNC(=S)NNC(=O)CCn1c2cc(Cl)ccc2c2ccc(Cl)cc21	109	-3	-1	-5	-6	i	94	90
CCSc1nnc(-c2ccc(OC)cc2)o1	100	0	-2	-1	-3	i	x	x
CN1CCN(Cc2c(O)ccc3occ(C(=O)c4ccccc4)c23)CC1	98	2	4	1	-4	i	x	x
O=C(NN=Cc1ccc[nH]1)c1ccccc1[N+](=O)[O-]	x	x	0	x	x	x	x	x
CC1(C)Cc2c(sc3nc(NN=Cc4ccccc4)[nH]c(=O)c23)CO1	x	x	-474	x	x	x	x	x
NC(=O)c1cn(-c2ccccc2)nc1-c1cc2ccccc2oc1=O	110	0	-38	-2	0	i	x	x
Cc1ccc(-c2nnc(Nc3ccc4c(c3)OCO4)c3ccccc23)cc1S(=O)(=O)NC(C)C	103	-2	x	-1	-3	i	100	92
CCOC(=O)c1c(NC(=O)C2CCN(S(=O)(=O)c3cccs3)CC2)sc(C)c1C	97	-3	3	7	1	i	x	x
CC(C)c1ccc(/C=C/C(=O)NC(=S)Nc2ccc(CN3CCOCC3)cc2)cc1	61*	-1	x	-3	-4	i	101	92
Nc1nonc1-n1nnc(C(=O)NN=Cc2cccc(F)c2)c1CN1CCCCCC1	x	x	-1	x	x	x	x	x
CC(=O)Oc1ccc(Nc2ccccc2)cc1	50*	-3	3	-1	-6	i	94	102
CCOc1ccccc1NC(=O)COC(=O)C(CC(C)C)N1C(=O)C2CC=CCC2C1=O (centres undefined)	65*	1	3	-2	-1	i	111	89
O=c1c2ccccc2nc2n1CCCN2	81	-1	-244	0	5	i	x	x
